Entries after “also recorded” stand apart in the source; their conditions may differ. Like-named read-outs stand apart in the source and are kept apart here. Bridges are numbered along the chain shown (N, C = ends). Where no end group is shown, it is not given here.
How the values were obtained:
cystic form of Borrelia = assay: Inhibition of conversion of cystic form into spirochetal form; assay type: cell-based, Borrelia garinii (strain SKT-7.1); details: for recovery of cystic Borrelia and transformation into the spirochetal form: peptides 1.66 µM for 16 h
Method in brief: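 Cysts formed by 1:1 dilution of early-log culture in serum-free BSK-II, 2 weeks at 15 °C. 2 × 10^3 cysts exposed 16 h to test compound (two-fold series, 3.33–0.05 µM) in serum-free BSK-II, then pelleted and compound removed. Regrown 15 days at 33 °C in serum-containing BSK-II. Counted by flow cytometry; % inhibition vs PBS control; doxycycline 50 nM control.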

Borrelia [1] = assay: Dot blot binding of individual phage clones to Borrelia; design: species or system Borrelia garinii (strain SKT-7.1); details: spirochetes fixed on PVDF membrane, anti-M13 antibody
Method in brief: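 2 µl Borrelia (PBS, OD600 1.2) are spotted on activated PVDF, air-dried, fixed with 4% paraformaldehyde for 10 min, dried overnight and blocked for 1 h. Individual phage clones from the third panning (10^11) are added for 1 h with shaking. After PBS-0.05% Tween washes, anti-M13 pIII mAb (1:1000) then IRDye […] anti-mouse (1:15000) are applied, 1 h each. Read at 800 nm. No-phage negative control.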

[2] = tested on: spirochetal form of Borrelia; assay type: cell-based, Borrelia garinii (strain SKT-7.1); details: 5 days, 33 °C; for viability of Borrelia (spirochetal form): peptide 1.67 µM, triplicate; for inhibition of the spiral form of Borrelia: 0.41 µM
Method in brief: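 Early-log Borrelia (BSK-II with 6% rabbit serum, 33 °C, about 2 weeks) are counted by flow cytometry. 2 × 10^3 cells go into 200 µl fresh BSK-II with test peptide at 6.67, 3.33, 1.67 or 0 µM, 33 °C for 5 days, then are recounted by flow cytometry. Percent inhibition is relative to 0 µM. Follow-up runs use 0.83, 0.41, 0.20 and 0.10 µM. Doxycycline (50 µM–5 nM) is the positive control.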

[3] = tested on: brain microvascular endothelial cells (BMECs); assay: Cell-ELISA binding to endothelial cells; details: 2 µg peptide, fixed BMEC monolayer, triplicate
Method in brief: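 BMEC monolayers in 96 wells are washed with PBS and fixed in 4% paraformaldehyde for 10 min, then blocked. They are incubated with 2 µg His-tagged test peptide and washed with PBS-T. Bound peptide is detected with HisProbe-HRP (1:1000, 1 h, room temperature) and TMB (25 min), stopped with 2 M H2SO4, read at 450 nm. Triplicates. Negative controls omit cells or peptide.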

Borrelia [4] = assay: ELISA binding of Bor peptides to Borrelia; design: species or system Borrelia garinii (strain SKT-7.1); details: for affinity to spirochetal form, cystic form and trypsin-shaved Borrelia (ELISA): 2 µg/well
Method in brief: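 Paraformaldehyde-fixed early-log Borrelia in microtiter wells are incubated 1 h with His-tagged test peptide, 2 µg/well for screening. Two-fold dilutions from 2.6 µM to 86 nM are used for concentration dependence, with the peptide-omitted background subtracted. Detection: five PBS-T washes, HisProbe-HRP (1:1000, 0.5% BSA, 1 h, room temperature), TMB 25 min, 2 M H2SO4 stop, 450 nm. Triplicates. Negative controls omit Borrelia or peptide.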

HEK293T cells = assay: Cell toxicity, XTT assay; assay type: cell-based; details: 3.33 µM, 24 h, six replicates
Method in brief: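 HEK293T cells are grown in high-glucose DMEM with 2 mM L-glutamine and 5% FBS (37 °C, 5% CO2) to 70% confluence. They get test peptide at 3.33 or 0 µM for 24 h. XTT reagent is added for 3 h and read at 450 nm. Controls are PBS (negative) and 0.1% Triton X. Six replicates. Metabolic activity is blank-subtracted sample ×100 over blank-subtracted PBS control.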

[5] = tested on: BBB model (BMECs, cell line D3); assay type: in vitro ADME; details: 1 µg/ml Cy5.5 labelled, luminal to abluminal
Method in brief: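 D3 BMECs (5 × 10^5) are seeded on collagen-I-coated transwell inserts (1 µm pores) in complete endothelial medium. Barrier is confirmed by TEER and dextran. Cy5.5-NHS-labelled truncated OspA fragments (beta sheets 10–11 or 12–16), angiopep-2-Cy5.5 or CF770 dextran go luminally at 1 µg/ml, 37 °C. Abluminal fluorescence (650/705 nm; 770/797 nm) is read at 1, 2 and 3 h and converted by standard curves.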

bacterial cell wall = details: cited from earlier work
[6] = tested on: spirochetal form of Borrelia as well as biofilm; details: compared to antibiotics; cited from earlier work

C[C@H]1c2cccc(O)c2C(=O)C2=C(O)[C@]3(O)C(=O)C(C(N)=O)=C(O)[C@@H](N(C)C)[C@@H]3[C@@H](O)[C@@H]21 [doxycycline, reference compound]
inhibition of transformation and recovery of cysts into the spirochetal form (cystic form of Borrelia; 0.05 µM for 16 h): did not inhibit

ACGYSSFNRCGGGS (disulfide 2-10 (inferred)) [Ph.Bor-16]
binding of phage clone to Borrelia in dot blot (Borrelia [1]): best binders

ACHNETQKMCGGGS (disulfide 2-10 (inferred)) [Ph.Bor-9]
binding of phage clone to Borrelia in dot blot (Borrelia [1]): best binders

ACHNTPHHLCGGGS (disulfide 2-10 (inferred)) [Ph.Bor-23]
binding of phage clone to Borrelia in dot blot (Borrelia [1]): best binders

ACHNTSARVCGGGS (disulfide 2-10 (inferred)) [Ph.Bor-29]
binding of phage clone to Borrelia in dot blot (Borrelia [1]): best binders

ACLKLGEKWCGGGS (disulfide 2-10 (inferred)) [Ph.Bor-1]
binding of phage clone to Borrelia in dot blot (Borrelia [1]): best binders

ACNVRTCHDCGGGS (disulfide (positions not given here)) [Ph.Bor-24]
binding of phage clone to Borrelia in dot blot (Borrelia [1]): best binders

ACPRGIGLQCGGGS (disulfide 2-10 (inferred)) [Ph.Bor-26]
binding of phage clone to Borrelia in dot blot (Borrelia [1]): best binders

ACQPRNLNNCGGGS (disulfide 2-10 (inferred)) [Ph.Bor-18]
binding of phage clone to Borrelia in dot blot (Borrelia [1]): best binders

ACRGATPMSCGGGS (disulfide 2-10 (inferred)) [Ph.Bor-8]
binding of phage clone to Borrelia in dot blot (Borrelia [1]): best binders

ACTPSFSKICGGGS (disulfide 2-10 (inferred)) [Ph.Bor-11]
binding of phage clone to Borrelia in dot blot (Borrelia [1]): best binders

MRGSHHHHHHGSNEKGETSEKTIVRANGTRLEYTDIKSDGIEGRVDGGGGSDDDDKMACGYSSFNRCGGGS (disulfide 59-67 (inferred)) [Bor-16]
viability of Borrelia (spirochetal form) [2]: < 50%
recovery of cystic Borrelia and transformation into the spirochetal form (cystic form of Borrelia): significantly reduced
binding to brain microvascular endothelial cells (cell-ELISA) [3]: bind endothelial cells

MRGSHHHHHHGSNEKGETSEKTIVRANGTRLEYTDIKSDGIEGRVDGGGGSDDDDKMACPRGIGLQCGGGS (disulfide 59-67 (inferred)) [Bor-26]
viability of Borrelia (spirochetal form) [2]: < 50%
recovery of cystic Borrelia and transformation into the spirochetal form (cystic form of Borrelia): significantly reduced
binding to brain microvascular endothelial cells (cell-ELISA) [3]: bind endothelial cells

MRGSHHHHHHGSNEKGETSEKTIVRANGTRLEYTDIKSDGIEGRVDGGGGSDDDDKMACQPRNLNNCGGGS (disulfide 59-67 (inferred)) [Bor-18]
affinity to spirochetal form, cystic form and trypsin-shaved Borrelia (ELISA) (Borrelia [4]): showed affinity for all three forms
Absorbance450 in ELISA, binding to Borrelia (Borrelia [4]; peptide 0.08 µM, early log phase Borrelia, negative control subtracted): 0.8
binding to Borrelia in ELISA compared with other peptides (Borrelia [4]; peptide 0.16 µM, early log phase Borrelia): significantly higher; also recorded: showed binding affinity
inhibition of the spiral form of Borrelia [2]: more than 50%
viability of Borrelia (spirochetal form) [2]: < 50%
binding to brain microvascular endothelial cells (cell-ELISA) [3]: bind endothelial cells

MRGSHHHHHHGSNEKGETSEKTIVRANGTRLEYTDIKSDGIEGRVDGGGGSDDDDKMACTPSFSKICGGGS (disulfide 59-67 (inferred)) [Bor-11]
affinity to spirochetal form, cystic form and trypsin-shaved Borrelia (ELISA) (Borrelia [4]): showed affinity for all three forms
inhibition of the spiral form of Borrelia [2]: more than 50%
viability of Borrelia (spirochetal form) [2]: < 50%
effect on cell metabolic activity (XTT) (HEK293T cells): no adverse effects
growth inhibition of cystic form (cystic form of Borrelia; 0.41 µM, 16 h exposure, t-test p < 0.05): inhibiting growth significantly
recovery of cystic Borrelia and transformation into the spirochetal form (cystic form of Borrelia): significantly reduced
binding to brain microvascular endothelial cells (cell-ELISA) [3]: bind endothelial cells

NEKGETSEKTIVRANGTRLEYTDIKSDG [O-BBB]
affinity to Borrelia (ELISA) (Borrelia [4]; 2 µg peptide per well, fixed Borrelia, HisProbe-HRP, 450 nm, triplicate): no affinity for Borrelia
borreliacidal effect on spirochetal form ([2]; 6.67 µM): no borreliacidal effect
effect on cell metabolic activity (XTT) (HEK293T cells): no adverse effects
crossing of BBB model compared with angiopep-2 ([5]; 2nd hr): comparable to that of angiopep-2
crossing of BBB model compared with angiopep-2 ([5]; 3rd hr): significantly higher than that of angiopep-2
binding to brain microvascular endothelial cells (cell-ELISA) [3]: bind endothelial cells

melittin
time to destabilise the bacterial cell wall (bacterial cell wall): roughly 75 min
effect on the spirochetal form of Borrelia as well as biofilm [6]: significant effect

From publication PMC11842550 (Scientific Reports, 2025)
